Reference: ChEMBL document CHEMBL1177714, “Online fluorescence enhancement assay for the acetylcholine binding protein with parallel mass spectrometric identification” (J Med Chem, 2010)

Assay: Displacement of radioligand from AChBp by scintillation counting
In short: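 Lymnaea stagnalis AChBP (Ls-AChBP), expressed from baculovirus in Sf9 insect cells and purified from medium, 1.3 ng per well. Buffer (final): 1.4 mM KH2PO4, 4.3 mM Na2HPO4, 137.0 mM NaCl, 2.7 mM KCl, 20 mM Tris, 4% DMSO, 0.05% Tween 20, pH 7.4. Incubation was 60 min, then 3 h in the dark, with label-bead complexes counted. Full IC50 curves (n=3) were converted to pKi by Cheng-Prusoff.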
In the case of COc1cc(/C=C2\CCCN=C2c2cccnc2)ccc1O, the pKi is reported as 7.09.
With C(=C1/CCCN=C1c1cccnc1)/c1ccccc1 [3-BENZYLIDENEANABASEINE] the pKi was 7.13.
Compound C(=C1/CCCN=C1c1cccnc1)/c1coc2ccccc12 has a pKi of 7.
With Clc1ccc(/C=C2\CCCN=C2c2cccnc2)cc1 the pKi was 6.87.
Compound C(=C1/CCCN=C1c1cccnc1)/c1cc2ccccc2[nH]1 has a pKi of 8.71.
In the case of CCN(CC)c1ccc(/C=C2\CCCN=C2c2cccnc2)c(O)c1, the pKi is reported as 7.59.
CC(=O)Nc1ccc(/C=C2\CCCN=C2c2cccnc2)cc1 showed a pKi of 7.38.
In the case of O=[N+]([O-])c1cccc(/C=C2\CCCN=C2c2cccnc2)c1, the pKi is reported as 6.29.
Oc1ccc(/C=C2\CCCN=C2c2cccnc2)cc1 showed a pKi of 8.55.
COc1ccc(/C=C2\CCCN=C2c2cccnc2)cc1O showed a pKi of 8.46.
Br.NCCCCC(=O)c1cccnc1 gave a pKi of 6.09.
